RGS4 pot – potentiators or activators of RGS4; HEK293 M3R/inducible RGS4, carbachol calcium flux Fluo4; active compounds read low; B-score at 10 µM; 310,000 compounds, 0.92% hits;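 active = B-score of the integrated calcium signal more than 4 SD below the library mean, with starting fluorescence not abnormally high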;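 note: negative B-score means reduced calcium response which marks RGS4 activation or potentiation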
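System: HEK293 FlpIn-TREx cells, stable M3R, doxycycline-inducible RGS4. Timing: overnight RGS4 induction, 30 min dye load 37 °C, 20 min compound RT. Also added: carbachol, ECmax concentration. Measured by: Fluo4 fluorescence kinetic imaging of calcium. Evaluation: integrated calcium ratio converted to B score.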
MrgX1 allo act – allosterically activates human MrgX1 receptor signaling. Q96LB2. MrgX1-HEK293, Fluo-4 calcium flux, FDSS; active compounds read high. B-score at 10 µM. 310,000 compounds, 0.63% hits. AID 588675;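 active = plate-corrected calcium response at least 3 library SD above typical, normal starting fluorescence, not activating the receptor alone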;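 note: compound read alongside a low EC10 to EC30 dose of BAM8-22 agonist; peak minus trough fluorescence over baseline measured at the second addition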
Target sequence (Q96LB2 whole entry, looked up): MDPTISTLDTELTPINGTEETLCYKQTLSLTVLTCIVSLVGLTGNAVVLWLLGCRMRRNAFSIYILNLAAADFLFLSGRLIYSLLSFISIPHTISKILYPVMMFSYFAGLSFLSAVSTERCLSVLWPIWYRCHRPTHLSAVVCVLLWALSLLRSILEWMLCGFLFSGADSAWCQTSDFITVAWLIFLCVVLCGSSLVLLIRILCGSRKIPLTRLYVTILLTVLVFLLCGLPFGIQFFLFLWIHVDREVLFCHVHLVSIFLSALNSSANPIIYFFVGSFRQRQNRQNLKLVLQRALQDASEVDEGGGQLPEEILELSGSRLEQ
MrgX1 antag – blocks BAM8-22 activation of human MrgX1 receptor. Q96LB2. MRGX1-HEK293 calcium flux, Fluo-4, BAM8-22 antagonism; active compounds read low. B-score at 10 µM. 310,000 compounds, 1.3% hits;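 active = calcium-response B-score plate-corrected more than 3 library SD below zero, starting fluorescence within 5 deviations, no agonist response on first addition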;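 note: peak minus trough fluorescence over baseline after final BAM8-22 challenge near maximal dose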
RGS4 inh – human RGS4 inhibition; HEK293 M3R/RGS4 inducible, Fluo-4 calcium flux; active compounds read high; triggered by carbachol at its EC20; B-score at 10 µM; 310,000 compounds, 0.45% hits; AID 463165;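 active = B-score, a plate-corrected calcium signal, over three deviations above library mean, with baseline fluorescence within five deviations of library mean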;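 note: RGS4 expression induced by doxycycline in cells with stable M3 receptor; B-score is computed from the integrated fluorescence ratio over baseline after carbachol; higher B-score means a larger calcium signal and so more RGS4 inhibition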
Target sequence (P49798 whole entry, looked up): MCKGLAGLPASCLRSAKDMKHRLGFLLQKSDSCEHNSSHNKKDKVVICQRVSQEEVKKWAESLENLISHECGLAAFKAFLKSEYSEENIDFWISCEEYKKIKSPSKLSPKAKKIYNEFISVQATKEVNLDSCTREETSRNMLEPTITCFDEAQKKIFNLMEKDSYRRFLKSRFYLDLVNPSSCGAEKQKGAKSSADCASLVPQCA
MrgX1 ag – agonists of human MrgX1 receptor; B-score at 10 µM; Q96LB2; MrgX1-HEK293 cells, Fluo-4 calcium fluorescence, agonist mode; active compounds read high; 310,000 compounds, 0.44% hits;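 active = calcium response B-score plate-corrected fluorescence ratio at least 3 library SD, with starting fluorescence B-score inside 5 SD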
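Test system: Stable human MrgX1 HEK293 cell line | Schedule: Overnight plating before 1 h dye loading | Read-out basis: Baseline-normalised fluorescence change ratio, B-scored | Detection: Kinetic calcium dye fluorescence, Fluo-4 NW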
MrgX1 ag confirm – reconfirmed activator of human MrgX1 receptor signaling; shares compounds with MrgX1 ag; MrgX1-HEK293, Fluo-4 calcium fluorescence, FDSS; activation, % at 10 µM; 600 compounds, 78% hits; AID 602412;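 active = calcium signal rise, corrected for plate position, at least 3 library SD high, with starting brightness within 5 such deviations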
HEK293 Ca flux – activity in parental HEK293 cells lacking MrgX1; shares compounds with MrgX1 antag; Fluo-4 calcium fluorescence, FDSS; 4,000 compounds, 2% hits; fluorescence ratio F(max-min)/F0 at 10 µM;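 active = duplicate-averaged calcium fluorescence ratio at least three times the standard deviation of buffer wells, a nonspecific response in parental cells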
HEK293 Ca counter – activity in parental HEK293 cells without MrgX1. shares compounds with MrgX1 antag. parental HEK293 calcium flux, Fluo-4 fluorescence ratio; active compounds read high. fluorescence ratio F(max-min)/F0 at 10 µM. 4,000 compounds, 0.4% hits. AID 624114;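 active = calcium fluorescence ratio, averaged over duplicates, at least 3 SD of the buffer-well ratio, meaning a nonspecific response in receptor-free cells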;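 note: untransfected parental HEK293 lacking MrgX1 used as counterscreen for MrgX1 allosteric activators; fluorescence change taken during the second addition on a kinetic imager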
HEK293 Ca cntr2 – MrgX1 activator counter-screen hit in parental HEK293 cells; AID 624115; fluorescence ratio F(max-min)/F0 at 10 µM; Fluo-4 calcium fluorescence (FDSS); active compounds read high; 4,000 compounds, 8.7% hits; shares compounds with MrgX1 antag;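 active = calcium fluorescence ratio at least three times the spread of buffer wells, meaning a non-specific response in parental cells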
Hits are given with their value; i = inactive; nt = not tested or not shown. An excerpt weighted towards active compounds, which were near 3.5% of everything screened.

SMILES	RGS4 pot	MrgX1 allo act	MrgX1 antag	RGS4 inh	MrgX1 ag	MrgX1 ag confirm	HEK293 Ca flux	HEK293 Ca counter	HEK293 Ca cntr2
CC1(c2ccccc2)CC(C)(C)N2C(=O)C(=O)c3cccc1c32 (configuration not stated)	i	i	i	i	29	i	i	i	i
Cc1cc(N2CCOCC2)nc(NCc2ccccc2)n1	i	i	i	i	66	294%	i	i	i
COC(=O)Cn1c(=O)c2c(n(Cc3ccccc3)c1=O)N/C(=C/c1ccc(Br)cc1)C2=O	i	i	i	i	45	383%	i	i	72
CC(C)c1ccc(S(=O)(=O)/N=C2\C=C(NS(=O)(=O)c3ccccc3)C(=O)c3ccccc32)cc1	-11	i	i	i	30	i	i	i	i
NC(N)=NC(=O)c1nc(Cl)c(N)nc1N	i	i	i	i	i	nt	nt	nt	nt
CCOc1cc(CC(=O)N[C@@H](CC(C)C)c2ccccc2N2CCCCC2)ccc1C(=O)O	i	i	i	i	i	nt	nt	nt	nt
Cc1nn(Cc2ccccc2)c2c1C(c1cccc(Cl)c1)C(C#N)=C(N)O2 (configuration not stated)	i	i	i	i	35	174%	i	i	47
N=C(N)SCCc1cccc(CCSC(=N)N)c1	i	i	i	i	40	181%	i	i	i
CC(Oc1ccc(Cl)cc1Cl)C(=O)NNC(=O)c1ccncc1 (configuration not stated)	i	i	i	i	i	nt	nt	nt	nt
O=c1oc(-c2ccccc2Cl)nc2ccsc12	i	i	i	i	51	210%	i	i	60
Cc1cc(Nc2cc(Cl)cc(Cl)c2)nc(N)n1	i	i	i	i	40	243%	i	i	i
Cc1cc(=O)n2[nH]c(Nc3cccc(Cl)c3)nc2n1	i	i	i	i	i	nt	nt	nt	nt
CNC[C@H](O)c1cccc(O)c1	i	i	i	i	i	nt	nt	nt	nt
O=C(O)CCc1ccc(-c2ccc(Cl)cc2)o1	i	i	i	i	i	nt	nt	nt	nt
O=C(c1ccc2c(c1)OCO2)[C@@H]1[C@@H]2C(=O)N(C3CCCCC3)C(=O)[C@@H]2C2c3ccccc3C=CN21 (some centres not stated)	i	nt	nt	i	nt	nt	nt	nt	nt
COc1ccc(-c2csc(NC(=O)CSCc3c(C)noc3C)n2)cc1OC	i	i	i	i	44	i	i	i	i
CN1CCN(/N=C/c2ccc(-c3ccccc3)cc2)CC1	i	i	i	i	i	nt	nt	nt	nt
COc1cc(C#N)ccc1OCC(=O)N1CCc2ccccc2C1	i	i	i	i	50	i	i	i	i
COc1ccccc1/C=N/OCC(=O)NCc1ccc2c(c1)OCO2	i	i	i	i	i	nt	nt	nt	nt
CCC(C)n1c(=N)c(C#N)cc2c(=O)n3ccccc3nc21 (configuration not stated)	i	i	i	i	26	i	i	i	i
O=C(COc1ccccc1)Nc1nnc(-c2ccc(F)cc2)o1	i	i	i	i	i	nt	nt	nt	nt
COc1ccc(-n2c(O)c(/C=N/NS(=O)(=O)c3ccc(C)cc3)c3ccccc3c2=O)cc1OC	-7	i	i	i	86	199%	i	i	67
CCOC(=O)CNc1nc(-c2ccncc2)nc2ccccc12	nt	i	i	nt	56	236%	i	i	47
O=C(Nc1ccc(Br)cc1Cl)c1ccc2c(=O)n3c(nc2c1)CCC3	i	i	i	i	55	468%	i	i	102
COc1ccc(-c2csc(NC(=O)CN3C(=O)C4CCCCC4C3=O)n2)cc1OC (configuration not stated)	i	i	i	i	30	i	i	i	i
Cc1cccc(NC2=NC(=S)N(c3cccc(C(=O)O)c3)C23CCCCC3)c1	i	i	i	i	i	nt	nt	nt	nt
Cc1cccc(CCN2C(Nc3ccccc3)=NC[C@@H]2CC(C)C)c1	nt	i	i	nt	114	586%	i	i	101
CCOc1ccc(CCNc2nc3ccc(C)cc3n3cnnc23)cc1OCC	i	i	i	i	i	nt	nt	nt	nt
CC(C)c1ccc(NC2(C#N)C(=O)Nc3ccccc32)cc1 (configuration not stated)	i	i	i	i	39	191%	i	i	49

Screening results deposited in PubChem BioAssay by Johns Hopkins Ion Channel Center.
